Tested on: MS2 coat protein
Test: apparent Kd, MS2 coat protein; higher = weaker binding; RNA-MaP array; FMN 200 µM where present
In short: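 The apparent Kd is reported as the median of filtered per-cluster binding-curve fits. To get these curves, designs transcribed by stalled E. coli RNA polymerase on Illumina sequencing-chip clusters were titrated with SNAP-549-labelled MS2 coat protein from 0.7 or 1.5 nM, doubling to 3 µM. Titrations were run without and then with constant ligand in 100 mM Tris-HCl pH 7.5, 80 mM KCl, 4 mM MgCl2, BSA, DTT, yeast tRNA and Tween-20, and green signal was normalised to red-channel RNA signal and control-cluster median Fmax.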

[1] = designed as: OFF switch for flavin mononucleotide, no ligand
[2] = ligand present: flavin mononucleotide, designed as: OFF switch for flavin mononucleotide
[3] = designed as: ON switch for flavin mononucleotide, no ligand
[4] = ligand present: flavin mononucleotide, designed as: ON switch for flavin mononucleotide

Row | Sequence | apparent Kd [1] | apparent Kd [2] | apparent Kd [3] | apparent Kd [4]
1 | GUCAGCUCGUGAGGAUAUACAACACUGCUUCGGCAGUGUAUUAAGAUCACAUGAGGAUCACCCAUGUAGAAGGCACGAGCUGUU | 13.8 nM | 305 nM |  | 
2 | AUAUAGUCAGGAUAUCGAAAUAUAUAUUAAUAUAUAUAAUACGAGAAGGGACAUGAGGAUCACCCAUGUAGUAA | 25.7 nM | 31.1 nM |  | 
3 | AAGAGCGAUUCUCCCUUCCUACAUGAGGAUCACCCAUGUACGAGAAGGCGCCGUGUAUACAACGGUGAGGAUAUCGUGCGUUAC | 4.64 nM | 4.91 nM |  | 
4 | GAGUAGAUCCGAGGAUAUACAAUCCGGAAACGGUACAUGAGGAUCACCCAUGUAGAAGGCGGAUCUACAGGUACUAAAGUACCU |  | 7.89 nM |  | 
5 | ACAUGCGGAUGAGGAUAUUCAUUUAUGAGGAUAGAAGAAGGCAUACAUGAGGAUCACCCAUGUAUACGCAUGAGGAUCCCUUAU | 41.1 nM | 40 nM |  | 
6 | CCAGCUCGUGUUAGGAUAUCCAAGCUGCGGCUGGUGGAGAAGGGACAUGAGGAUCACCCAUGUAAUAAAGAAAA | 26.4 nM | 31.9 nM |  | 
7 | GUAAUACAUGAGGAUCACCCAUGUAAGGAUAUGCUAGCGGUCGGCUGACUGACUGCUAGCAGAAGGUACAUGAU | 85.1 nM | 128 nM |  | 
8 | AUCUACCUAGGAUAUACAUGAGGAUCACCCAUGUACAGUUUCAUCUAGGGAUACUCACGUAGAAGGAGGUAGAU | 36.6 nM | 21.5 nM |  | 
9 | GAUGUUCUGGUCAGGAUAUGCAUCCGUCGGCCGGAGCAGAAGGGACAUGAGGAUCACCCAUGUGCGGGUACAAA | 38.7 nM | 38.3 nM |  | 
10 | UAUUCACAUGAGGAUCACCCAUGUAGAAGGCCGAGCCUGGCCACGGUUACAAGCCGUGGAGAGCCGGAGGAUAUACAGCUGGUG | 140 nM | 27.8 nM |  | 
11 | CUCUUACAUGAGGAUCACCCAUGUGAGGAUAUAGCGGCCUGAUGAGGGAUCAACAUCGCUAGAAGGUACUUGGG | 101 nM | 106 nM |  | 
12 | AAUUGACACGUAGGAUAUCGAACUAUAUUAACACGAGAAGGACGUACAUGAGGAUCACCCAUGUUUAAUGGAGUAGAUAAGUUG | 144 nM | 283 nM |  | 
13 | UAUAUAUAGUAAGGAUAUGUAUUUAUUUUAUAAACAGAAGGUACUGACAUGAGGAUCACCCAUGUUUUAGUGUGGGCAUGUAGA | 89.1 nM | 128 nM |  | 
14 | UUUAUGUCAGGAUAUGAGUAGUAGAACAAUAGUACUACUACUCAGAAGGGACAUGAGGAUCACCCAUGUGCCUC | 35.2 nM | 291 nM |  | 
15 | UGGAUCAUGGGAGGAUAUCCUCAAGAGACAUGAGGAUCACCCAUGUAUUAUAAGCCGAAAGGCAUGGAGAAGGCCCAUGAUCCU |  |  | 50.3 nM | 19 nM
16 | UAGAUGGGAGGAUAUACAUAGAUACAGAUUCAUGUAGUGCUACAUGAGGAUCACCCAUGUAGAAGGCCCGUCUU | 33 nM | 355 nM |  | 
17 | GGGAUUAAGGCAGGAUAUCCGGGUUGGCCUCGACAUGAGGAUCACCCAUGUGGAGAAGGGCCGACUGCUCGAAAGGCGGUCAAG | 214 nM | 67.4 nM |  | 
18 | GGGUACAUCGGAGGAUAUCAUGUAAAUACAUGAGGAUCACCCAUGUCGAUGGAGACAUCGGAGAUUGAGAAGGCCCAUGUACCG |  |  | 199 nM | 10.8 nM
19 | UGGUACUAGGGAGGAUAUGGGAAGAUACAUGAGGAUCACCCAUGUUUAAGAAUGCCGAGAGGCAACUAGAAGGCCCUAGUACAU |  |  | 537 nM | 18.7 nM
20 | GAACGUGACAUGAGGAUCACCCAUGUUGCCUGAGCCAGGUCGUAGGAUAUCCUGAUGAUUAAUUUGGAGAAGGGCGACUGGGAA |  |  | 34.4 nM | 14.3 nM
21 | CGCAUGCGUAGAAUUAGCUGCUGACAGGAUAUGACAUGAGGAUCACCCAUGUGAUUUAAGAAGAGUCAGAAGGGUCACGAUGCG | 7.8 nM | 13.5 nM |  | 
22 | AUAGGGCUACACUGAAAGACACAUGAGGAUCACCCAUGUGAGAGAAGGGCUUCUGGAGGGCUGAGGUAGGAUAUUUCACCUGGG | 18.6 nM | 22.6 nM |  | 
23 | UAUAUAUAGUAAGGAUAUGUAUUAAUUUUACAAACAGAAGGUACUGACAUGAGGAUCACCCAUGUUUUAGUGUGGGCAUGUAGA | 59.9 nM | 72.6 nM |  | 

Source: the EternaBench riboswitch data
